Series [1] deals with T1, Polyunsaturated fatty acid 5-lipoxygenase (Homo sapiens) (UniProt P09917).
T1 sequence (whole entry): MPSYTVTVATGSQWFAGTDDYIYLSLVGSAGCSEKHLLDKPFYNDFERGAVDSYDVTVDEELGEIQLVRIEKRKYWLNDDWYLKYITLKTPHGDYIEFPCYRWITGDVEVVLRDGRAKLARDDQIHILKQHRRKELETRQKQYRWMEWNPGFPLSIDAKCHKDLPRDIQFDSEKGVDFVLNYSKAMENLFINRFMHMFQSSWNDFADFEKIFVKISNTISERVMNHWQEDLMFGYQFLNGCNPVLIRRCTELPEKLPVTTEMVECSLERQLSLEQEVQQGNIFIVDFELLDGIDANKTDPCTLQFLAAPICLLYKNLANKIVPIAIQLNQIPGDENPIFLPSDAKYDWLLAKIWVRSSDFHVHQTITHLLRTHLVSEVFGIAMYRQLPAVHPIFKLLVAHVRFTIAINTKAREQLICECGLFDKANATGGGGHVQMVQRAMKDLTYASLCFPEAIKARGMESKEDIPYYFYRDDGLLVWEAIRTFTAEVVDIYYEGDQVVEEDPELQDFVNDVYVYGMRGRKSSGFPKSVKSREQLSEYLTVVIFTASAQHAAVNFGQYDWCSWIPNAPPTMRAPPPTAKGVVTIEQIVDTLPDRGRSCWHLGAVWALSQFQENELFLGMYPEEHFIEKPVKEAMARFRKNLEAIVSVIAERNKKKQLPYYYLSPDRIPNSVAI
Kind of series: Ex vivo inhibition of 5-LO was determined by the measurement of A-23187-stimulated LTB4 production in dog blood at 24h, following intravenous administration at the dose of 1.0 mg/kg. The series is classed as functional, organism-based. Details: dose 1 mg/kg. Particulars: Canis lupus familiaris, target entry is the homologue from another species. The gist of the method:
(§1)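 Dogs received a single iv dose. Whole blood was sampled at the stated time after dosing and stimulated ex vivo with calcium ionophore A23187. LTB4 was quantitated by radioimmunoassay. Percent inhibition was calculated against each animal's pre-dose LTB4 value. One to three experiments were run per dose.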

The target of series [2] is T1, Polyunsaturated fatty acid 5-lipoxygenase (Homo sapiens). Kind of series: Ex vivo inhibition of 5-LO was determined by the measurement of A-23187-stimulated LTB4 production in dog blood at 6.0h, following intravenous administration at the dose of 1.0 mg/kg. The class given is functional, organism-based. The arrangement: dose 1 mg/kg. Particulars: Canis lupus familiaris, target entry is the homologue from another species. The gist of the method: as §1

Series [3] has the same target. Kind of series: Ex vivo inhibition of 5-LO was determined by the measurement of A-23187-stimulated LTB4 production in dog blood at 9.0h, following intravenous administration at the dose of 1.0 mg/kg. The arrangement: dose 1 mg/kg. The series is classed as functional, organism-based. The note with it: Canis lupus familiaris, target entry is the homologue from another species. The gist of the method:
as §1

For series [4] the target is unchanged. Kind of series: Ex vivo inhibition of 5-lipoxygenase was determined by the measurement of A-23187-stimulated LTB4 production in dog blood at 0.08h, following intravenous administration at the dose of 1.0 mg/kg. The class given is functional, organism-based. Details: dose 1 mg/kg. The note with it: Canis lupus familiaris, target entry is the homologue from another species. The gist of the method: as §1

Series [5] has the same target. Kind of series: Ex vivo inhibition of 5-lipoxygenase was determined by the measurement of A-23187-stimulated LTB4 production in dog blood at 0.25h, following intravenous administration at the dose of 1.0 mg/kg. The series is classed as functional, organism-based. Details: dose 1 mg/kg. Particulars: Canis lupus familiaris, target entry is the homologue from another species. The gist of the method:
(§2)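 Dog ex vivo assay: compound given as a single iv dose. Whole blood drawn at set times after dosing was stimulated ex vivo with calcium ionophore A23187. LTB4 was quantitated by radioimmunoassay. Percent inhibition at each time point was calculated against the LTB4 value before dosing. n = 1–3 experiments per compound.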

For series [6] the target is unchanged. Kind of series: Ex vivo inhibition of 5-lipoxygenase was determined by the measurement of A-23187-stimulated LTB4 production in dog blood at 0.5h, following intravenous administration at the dose of 1.0 mg/kg. The series is classed as functional, organism-based. Details: dose 1 mg/kg. Particulars: Canis lupus familiaris, target entry is the homologue from another species. The method, boiled down: as §1

Series [7] shares this target. Kind of series: Ex vivo inhibition of 5-lipoxygenase was determined by the measurement of A-23187-stimulated LTB4 production in dog blood at 1.0h, following intravenous administration at the dose of 1.0 mg/kg. The class given is functional, organism-based. Details: dose 1 mg/kg. The note with it: Canis lupus familiaris, target entry is the homologue from another species. The method, boiled down:
as §1

Series [8] can be described thus: Duration of action was defined as the period of time from maximum inhibition of A-23187-stimulated LTB4 formation to the time where 50% of maximum inhibition is reached. The gist of the method:
(§3)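 Dogs got a single iv or oral dose. Whole blood was drawn at set times afterwards and stimulated ex vivo with the calcium ionophore A23187. LTB4 was measured by radioimmunoassay, and inhibition was taken as the change from the pre-dose LTB4 value. DA, the time from maximum inhibition to 50% of maximum, was read graphically from the plot of percent inhibition vs time.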

Series [9] has as its target T1, Polyunsaturated fatty acid 5-lipoxygenase (Homo sapiens). Kind of series: Ex vivo inhibition of 5-lipoxygenase was determined by the measurement of A-23187-stimulated LTB4 production in dog blood at 6.0h, following intravenous administration at the dose of 1.0 mg/kg. The series is classed as functional, organism-based. The arrangement: dose 1 mg/kg. Particulars: Canis lupus familiaris, target entry is the homologue from another species. The method, boiled down: as §1

Series [10] has the same target. Kind of series: Ex vivo inhibition of 5-lipoxygenase was determined by the measurement of A-23187-stimulated LTB4 production in dog blood at 24h, following intravenous administration at the dose of 1.0 mg/kg. Particulars: Canis lupus familiaris, target entry is the homologue from another species. The series is classed as functional, organism-based. The arrangement: dose 1 mg/kg. The gist of the method:
as §1

Series [11] has the same target. Kind of series: Ex vivo inhibition of 5-lipoxygenase was determined by the measurement of A-23187-stimulated LTB4 production in dog blood at 9.0h, following intravenous administration at the dose of 1.0 mg/kg. The class given is functional, organism-based. The arrangement: dose 1 mg/kg. The note with it: Canis lupus familiaris, target entry is the homologue from another species. The gist of the method: as §1

Series [12] is described as follows: Duration of action of 5-LO was defined as the period of time from maximum inhibition of A-23187-stimulated LTB4 formation to the time where 50% of maximum inhibition is reached. The method, boiled down: as §3
For series [13], the target named is T1, Polyunsaturated fatty acid 5-lipoxygenase (Homo sapiens). Kind of series: Ex vivo inhibition of 5-LO was determined by the measurement of A-23187-stimulated LTB4 production in dog blood at 0.08h, following intravenous administration at the dose of 1.0 mg/kg. The arrangement: dose 1 mg/kg. The class given is functional, organism-based. Particulars: Canis lupus familiaris, target entry is the homologue from another species. The method, boiled down:
as §1

Series [14] has the same target. Kind of series: Ex vivo inhibition of 5-LO was determined by the measurement of A-23187-stimulated LTB4 production in dog blood at 0.25h, following intravenous administration at the dose of 1.0 mg/kg. The series is classed as functional, organism-based. The arrangement: dose 1 mg/kg. Particulars: Canis lupus familiaris, target entry is the homologue from another species. The gist of the method: as §2

For series [15] the target is unchanged. Kind of series: Ex vivo inhibition of 5-LO was determined by the measurement of A-23187-stimulated LTB4 production in dog blood at 0.5h, following intravenous administration at the dose of 1.0 mg/kg. The class given is functional, organism-based. The arrangement: dose 1 mg/kg. Particulars: Canis lupus familiaris, target entry is the homologue from another species. The gist of the method: as §1

For series [16] the target is unchanged. Kind of series: Ex vivo inhibition of 5-LO was determined by the measurement of A-23187-stimulated LTB4 production in dog blood at 1.0h, following intravenous administration at the dose of 1.0 mg/kg. The note with it: Canis lupus familiaris, target entry is the homologue from another species. The series is classed as functional, organism-based. The arrangement: dose 1 mg/kg. The gist of the method: as §1

Series [17] has the same target. Kind of series: Ex vivo inhibition of 5-LO was determined by the measurement of A-23187-stimulated LTB4 production in dog blood at 3.0h, following intravenous administration at the dose of 1.0 mg/kg. The class given is functional, organism-based. The note with it: Canis lupus familiaris, target entry is the homologue from another species. Details: dose 1 mg/kg. The gist of the method: as §1

Where “and” joins values, the source holds several entries; their conditions need not be identical. Equal values may be shown once.

What is called inhibition is the percentage by which the read-out fell short of the control.

With `NC(=O)N(O)C[C@@H]1COc2ccc(Oc3ccc(F)cc3)cc2O1`, the inhibition in [1] was 0%; in series [2] it was 15%; in [3] it was 0%; in [4], 100%; in series [5], 100%; in series [6], 100%. For the same compound, the inhibition in [7] was 100%. Also, the Duration of action in series [8] is 3.8 h and 3.7 h.

In the case of `CCCCNC(=O)N(O)CC1COc2ccccc2O1` (stereo unspecified), the inhibition in [9] came to 0%; in series [4], 100%; in series [5], 100%; in series [6], 64%; in [7], 45%. Besides, in series [8], the Duration of action is 0.7 h.

For the compound `NC(=O)N(O)CC1COc2ccc(Oc3ccc(F)cc3)cc2O1` (stereo unspecified), the inhibition in [10] was 17%; in series [9] it was 63%; in [11], 34% and 48%; in series [4] it was 94%; in series [5], 98%; in [6] it was 94%. This compound came in with an inhibition in [7] of 92%. For the same compound, the Duration of action in series [8] is 8.2 h and 8.5 h.

For `NC(=O)N(O)C[C@H]1COc2ccc(Oc3ccc(F)cc3)cc2O1`, the Duration of action in [12] worked out at 8.4 h.

As to `NC(=O)N(O)CC1COc2ccc(Oc3ccccc3)cc2O1` (stereo unspecified), the inhibition in series [10] was determined as 4%; in series [9], 22%; in [11] it was 0%; in [4] it was 100%; in series [5], 100%; in series [6], 100%. In [7], this compound yielded an inhibition of 100%. In series [8], this compound displayed a Duration of action of 4 h.

Turning to `CC(c1cc2ccccc2s1)N(O)C(N)=O` (stereo unspecified) [ZILEUTON], the inhibition in series [10] worked out at 27%; in series [9], 56%; in series [11], 47%; in series [4], 96%; in [5] it was 94%; in series [6] it was 91%. This compound also came in with an inhibition in series [7] of 87%. Further, the Duration of action in [8] was 8.5 h and 9.8 h.

With `NC(=O)N(O)CC1COc2cc(Oc3ccccc3)ccc2O1` (stereo unspecified), the inhibition in [13] was 100%; in series [14], 100%; in [15] it was 100%; in series [16] it was 98%; in series [1], 2%; in [17], 14%. For the same compound, the inhibition was found to be 1% in series [2] and 9% in series [3]. The compound further returned a Duration of action in [8] of 1.7 h.

`CNC(=O)N(O)CC1COc2ccc(Oc3ccccc3)cc2O1` (stereo unspecified): the inhibition in series [10] worked out at 0%; in series [9], 0%; in [11], 9%; in series [4], 100%; in [5] it was 100%; in series [6], 98%. The inhibition in series [7] amounted to 74%. Moreover, the Duration of action in series [8] is 1.5 h.

The record behind these values is ChEMBL document CHEMBL1128345, “Derivatives of 2-[[N-(Aminocarbonyl)-N-hydroxyamino]methyl]-1,4- benzodioxan as orally active 5-lipoxygenase inhibitors” (J Med Chem, 1995).
